These results are taken from ChEMBL document CHEMBL2040756, “Discovery and optimization of 2,4-diaminoquinazoline derivatives as a new class of potent dengue virus inhibitors” (J Med Chem, 2012).

The source made the active and inactive calls. Where only a bound is given, the exact number is not on record here.

For series [1], the system named is dengue virus type 2. The experiment in a line: Antiviral activity against Dengue virus 2 infected in BHK-D2RepT replicon systems assessed as inhibition of viral replication after 24 hrs by luciferase reporter gene assay. Type of series: functional, organism-based. The method, boiled down:
(§1)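 BHK-D2RepT replicon cells, kept in MEM with 10% FBS and 200 μg/mL G418, were preseeded 24 h without G418. Compounds were diluted from DMSO stock into MEM, with final DMSO <0.2% (v/v), and incubated 24 h. Medium was then replaced and firefly luciferase read. Inhibition was expressed as a percentage of the no-compound luciferase signal.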
In general terms: Replicon systems follow genome replication, usually without infectious particles.

Series [2] in a line: Cytotoxicity against hamster BHK cells. In kind it is cell-based, Mesocricetus auratus.
Series [3] in a line: Selectivity index, ratio of CC50 for hamster BHK cells to EC50 for Dengue virus 2. Type of series: toxicity, cell-based. Particulars: read-out: Ratio CC50/EC50.
Series [4] concerns dengue virus type 2. Kind of series: Antiviral activity against Dengue virus 2 infected in BHK-D2RepT replicon systems assessed as inhibition of viral multiplication after 24 hrs by luciferase reporter gene assay. Type of series: functional, organism-based. In short, it runs like this:
as §1

The test system of series [5] is dengue virus type 2. The experiment in a line: Antiviral activity against Dengue virus 2 infected in BHK-D2RepT replicon systems assessed as inhibition of viral expression after 24 hrs by luciferase reporter gene assay. In kind it is functional, organism-based. The method, boiled down:
as §1

For series [6], the system named is dengue virus type 2. The experiment in a line: Antiviral activity against Dengue virus 2 infected in BHK-D2RepT replicon systems assessed as […] after 24 hrs by luciferase reporter gene assay. Type of series: functional, organism-based. In short, it runs like this:
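BHK-D2RepT DENV-2 replicon cells carrying a luciferase reporter are kept in MEM with 10% FBS and 200 μg/mL G418, then preseeded 24 h without G418. Compound from DMSO stock is diluted in MEM (final DMSO <0.2% v/v) and incubated 24 h. Medium is replaced and firefly luciferase read. Inhibition is expressed as percent of no-compound luciferase signal.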

Series [7] relates to dengue virus type 2. Kind of series: Antiviral activity against Dengue virus 2 NGC infected in forest mosquito C6/36 cells assessed as inhibition of virus-induced cytopathic effect after 48 hrs by optical microscopy. Type of series: functional, organism-based. The method, boiled down:
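DENV-2 NGC strain was grown in C6/36 cells and titered. C6/36 cells were preseeded overnight and then infected at MOI 0.01, allowing several rounds of replication that produce syncytia.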
In general terms: Cytopathic effects are the visible damage that an infection or toxin causes in cultured cells.

The nature of series [8]: AUC (0 to infinity) in rat at 20 mg/kg, po administered as single dose. In kind it is ADME, organism-based. Further details: time infinity, dose 20 mg/kg, route oral. Particulars: plasma. The method, boiled down:
(§2)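 Rats received one dose, either oral at 20 mg/kg or intravenous at 10 mg/kg. Plasma concentration of the compound was followed over time after dosing. AUC was taken as the area under the plasma concentration–time curve from time zero to infinity.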

Series [9] in a line: Mean residence time in rat at 20 mg/kg, po administered as single dose. In kind it is ADME, organism-based. The conditions noted are these: in vivo. Further details: dose 20 mg/kg, route oral. The method, boiled down: (§3)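 Rats received a single dose of 20 mg/kg orally or 10 mg/kg intravenously. Plasma concentration–time profiles gave AUC0→∞, MRT, t1/2, Tmax, Cmax, clearance, terminal volume of distribution and oral bioavailability.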

The nature of series [10]: Half life in rat at 20 mg/kg, po administered as single dose. Type of series: ADME, organism-based. Set-up: dose 20 mg/kg, route oral. Particulars: in vivo. In short, it runs like this:
as §3

Series [11] can be described thus: Tmax in rat at 20 mg/kg, po administered as single dose. In kind it is ADME, organism-based. Set-up: dose 20 mg/kg, route oral. Particulars: in vivo. In short, it runs like this:
as §3

Series [12] can be described thus: Cmax in rat at 20 mg/kg, po administered as single dose measured 2 hrs post dose. Type of series: ADME, organism-based. Further details: dose 20 mg/kg, route oral. Particulars: in vivo. In short, it runs like this:
as §3

A short description of series [13]: Plasma clearance in rat at 10 mg/kg, iv administered as single dose. Type of series: ADME, organism-based. Set-up: dose 10 mg/kg, route intravenous. The method, boiled down: as §3
Series [14] in a line: Apparent volume of distribution in rat at 10 mg/kg, iv administered as single dose. Type of series: ADME, organism-based. The conditions noted are these: in vivo, read-out: Vz. Further details: dose 10 mg/kg, route intravenous. In short, it runs like this:
as §3

Series [15] can be described thus: Oral bioavailability in rat at 20 mg/kg administered as single dose. Type of series: ADME, organism-based. Particulars: in vivo. In short, it runs like this: as §3
Series [16] is described as follows: AUC (0 to infinity) in rat at 10 mg/kg, iv administered as single dose. Set-up: time infinity, dose 10 mg/kg, route intravenous. Particulars: plasma. Type of series: ADME, organism-based. In short, it runs like this:
as §2

Series [17] can be described thus: Mean residence time in rat at 10 mg/kg, iv administered as single dose. Type of series: ADME, organism-based. Further details: dose 10 mg/kg, route intravenous. The conditions noted are these: in vivo. The method, boiled down:
as §3

The nature of series [18]: Half life in rat at 10 mg/kg, iv administered as single dose. In kind it is ADME, organism-based. Further details: dose 10 mg/kg, route intravenous. The conditions noted are these: in vivo. The method, boiled down: as §3
The target of series [19] is Voltage-gated inwardly rectifying potassium channel KCNH2 (Homo sapiens, UniProt Q12809). The experiment in a line: Inhibition of human ERG expressed in HEK293 cells by patch clamp assay. Type of series: cell-based. In short, it runs like this: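 hERG (IKr) potassium channel currents in HEK-293 cells were recorded by patch clamp.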
A general note: In patch-clamp work, channel activity is measured electrically.

Series [20] has as its system dengue virus type 2. The experiment in a line: Antiviral activity against Dengue virus 2.

Voltage-gated inwardly rectifying potassium channel KCNH2, sequence (Q12809 whole entry): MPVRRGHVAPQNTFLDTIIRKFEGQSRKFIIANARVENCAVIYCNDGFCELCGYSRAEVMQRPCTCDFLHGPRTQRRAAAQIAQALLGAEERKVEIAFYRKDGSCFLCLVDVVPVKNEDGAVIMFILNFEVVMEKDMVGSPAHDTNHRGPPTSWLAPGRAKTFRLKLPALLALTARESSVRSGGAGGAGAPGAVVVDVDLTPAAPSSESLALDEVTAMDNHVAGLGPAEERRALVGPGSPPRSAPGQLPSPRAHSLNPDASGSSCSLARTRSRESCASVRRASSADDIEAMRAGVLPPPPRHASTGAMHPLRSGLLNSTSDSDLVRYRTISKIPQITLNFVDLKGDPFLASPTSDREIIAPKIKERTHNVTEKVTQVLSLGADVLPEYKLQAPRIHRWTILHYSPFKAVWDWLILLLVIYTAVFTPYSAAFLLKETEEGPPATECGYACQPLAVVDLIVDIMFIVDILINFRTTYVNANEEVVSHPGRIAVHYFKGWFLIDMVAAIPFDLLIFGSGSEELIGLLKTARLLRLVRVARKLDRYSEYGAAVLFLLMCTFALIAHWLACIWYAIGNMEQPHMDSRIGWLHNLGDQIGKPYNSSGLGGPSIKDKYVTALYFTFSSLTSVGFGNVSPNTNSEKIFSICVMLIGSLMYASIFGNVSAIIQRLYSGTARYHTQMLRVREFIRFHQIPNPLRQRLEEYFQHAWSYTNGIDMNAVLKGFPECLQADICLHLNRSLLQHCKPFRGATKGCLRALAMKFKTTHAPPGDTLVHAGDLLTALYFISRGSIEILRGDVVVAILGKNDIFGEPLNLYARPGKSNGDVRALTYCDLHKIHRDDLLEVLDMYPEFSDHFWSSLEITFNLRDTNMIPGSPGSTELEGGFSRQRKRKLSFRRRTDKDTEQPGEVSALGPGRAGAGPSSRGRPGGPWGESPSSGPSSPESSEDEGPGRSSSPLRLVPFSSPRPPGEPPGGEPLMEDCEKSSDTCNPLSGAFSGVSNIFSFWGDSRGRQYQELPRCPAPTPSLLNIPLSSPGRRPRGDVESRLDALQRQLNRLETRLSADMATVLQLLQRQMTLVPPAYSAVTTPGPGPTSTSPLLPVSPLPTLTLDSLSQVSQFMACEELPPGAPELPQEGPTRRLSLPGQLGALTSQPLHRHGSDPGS

Broadly, the EC50 is the concentration at which the effect is half-maximal. Broadly, the CC50 is the concentration giving 50% cytotoxicity. A high value points to lower toxicity to the cells. As to `CN(C)c1cccc2nc(N)nc(N)c12`, the EC50 in series [1] was found to be 3300 nM. In series [2], this compound displayed a CC50 of more than 10000 nM. Moreover, the selectivity ratio in series [3] is more than 3.

On to `CC(C)(C)S(=O)(=O)c1cccc2nc(N)nc(N)c12`, for which, in series [1], the EC50 is more than 10000 nM. In [2], this compound came in with a CC50 of more than 10000 nM.

By AUC(0-inf) is commonly meant the area under the concentration-time curve extrapolated to infinity. Low values mean less exposure, high ones more exposure. The MRT is the average time that molecules of a dose stay in the body. A word on the half-life: it is the time needed for the level to fall by half in the phase considered. The low end stands for rapid decline, the high end for slow decline. By Tmax is commonly meant the time from dosing to the highest level. By Cmax is commonly meant the maximum level reached in the sampled fluid or tissue. As usually defined, the clearance is the volume of plasma or blood freed of the substance per unit of time. By bioavailability is commonly meant dose-corrected exposure relative to a reference, in per cent. Low readings indicate little systemic uptake, high ones much systemic uptake. In general, IC50 refers to the concentration that gives 50% inhibition. A higher IC50 goes with weaker potency. Regarding `CC(C)(C)Oc1cccc2nc(N)nc(N)c12`, the EC50 in [1] was 2.8 nM; in series [6] it was less than 50 nM. In addition, in series [2], the CC50 is more than 10000 nM. For the same compound, the selectivity ratio in series [3] is more than 1000. The outcome in series [4], in series [5], in series [7] and in series [20] was Active. The values for the AUC(0-inf) in series [8] and in [16] were 2220 ng·h/mL and 1560 ng·h/mL, respectively. For the same compound, the figures for the MRT in [9] and in series [17] were 7.2 h and 1.8 h, respectively. Besides, the half-life in series [10] was 5 h; in series [18] it was 1.3 h. For the same compound, the Tmax in series [11] amounted to 2 h. For the same compound, in series [12], the Cmax came to 249 ng/mL. This compound also returned a clearance in series [13] of 6.56 mL/min/kg. In [14], the Vd was 11.7 L/kg. Also, the bioavailability in series [15] was 69%. Also, in series [19], half-maximal inhibition (IC50) required 20200 nM.

For `Nc1nc(N)c2ccc(Oc3ccccc3)cc2n1`, the EC50 in series [1] was more than 10000 nM. In addition, the 50% cytotoxic concentration (CC50) in series [2] was more than 10000 nM.

`CCCCCCCCOc1cccc2nc(N)nc(N)c12`: the EC50 in series [1] worked out at 180 nM. This compound registered a CC50 in [2] of 730 nM. Further, the selectivity ratio in series [3] came to 4.1.

In the case of `Nc1nc(N)c2ccccc2n1`, in series [1], the EC50 was more than 10000 nM. For the same compound, the CC50 in series [2] is more than 10000 nM.

As to `COc1ccc2c(N)nc(N)nc2c1`, the EC50 in series [1] was more than 10000 nM. This compound gave a CC50 in series [2] of more than 10000 nM.

Consider `Nc1nc(N)c2c(OC3CCCCC3)cccc2n1`, for which the EC50 in series [1] worked out at 130 nM. Also, in series [2], the CC50 is more than 10000 nM. The selectivity ratio in series [3] is more than 76.9.

As to `COc1cccc2nc(N)nc(N)c12`, the EC50 in series [1] came to 150 nM. The compound also showed a CC50 in series [2] of more than 10000 nM. Besides, in series [3], the selectivity ratio is more than 66.7.

As to `CC(C)(C)Sc1cccc2nc(N)nc(N)c12`, in series [1], the EC50 is 900 nM. For the same compound, in [2], half-maximal cytotoxicity (CC50) was put at 5300 nM. In series [3], the selectivity ratio is 5.9.

For the compound `Nc1nc(N)c2c(F)cccc2n1`, the EC50 in [1] was more than 10000 nM. Besides, the CC50 in series [2] was more than 10000 nM.

`COc1ccc2nc(N)nc(N)c2c1`: the EC50 in series [1] was more than 10000 nM. This compound registered a CC50 in series [2] of more than 10000 nM.

Consider `Nc1nc(N)c2c(OC3CCCC3)cccc2n1`, for which, in series [1], the EC50 worked out at 7.4 nM. The CC50 in series [2] is more than 10000 nM. Moreover, the selectivity ratio in series [3] is more than 1000.

With `Nc1nc(N)c2cc(Oc3ccccc3)ccc2n1`, in series [1], the EC50 was more than 10000 nM. For the same compound, the CC50 in series [2] was more than 10000 nM.

`Nc1nc(N)c2c(OCc3ccccc3)cccc2n1`: the EC50 in series [1] was found to be 39 nM. This compound also yielded a CC50 in series [2] of more than 10000 nM. Moreover, the selectivity ratio in [3] is more than 200.

Regarding `Nc1nc(N)c2cccc(Oc3ccccc3)c2n1`, the half-maximal effective concentration (EC50) in series [1] amounted to 60 nM. In series [2], this compound came in with a CC50 of 550 nM. Also, the selectivity ratio in series [3] stood at 9.2.

As for `CC(C)(C)COc1cccc2nc(N)nc(N)c12`, the EC50 in series [1] is 80 nM. The same compound yielded a CC50 in series [2] of 650 nM. For the same compound, the selectivity ratio in [3] came out at 8.1.

Consider `Nc1nc(N)c2c(OCC(F)(F)F)cccc2n1`, for which, in series [1], the EC50 turned out to be 7.9 nM. For the same compound, the CC50 in series [2] is more than 10000 nM. Moreover, the selectivity ratio in series [3] was more than 1000.

Take `CC(C)(C)Nc1cccc2nc(N)nc(N)c12`: the EC50 in series [1] stood at 9.2 nM. Also, in series [2], the CC50 is 2500 nM. The selectivity ratio in series [3] is more than 200.

Regarding `CCOc1cccc2nc(N)nc(N)c12`, the EC50 in series [1] came to 37 nM. This compound also returned a CC50 in series [2] of more than 10000 nM. For the same compound, the selectivity ratio in series [3] is more than 200.

Take `Nc1nc(N)c2c(Oc3ccccc3)cccc2n1`: the EC50 in series [1] amounted to 29 nM. This compound came in with a CC50 in series [2] of more than 10000 nM. In addition, the selectivity ratio in [3] is more than 300.

Turning to `COc1cccc2c(N)nc(N)nc12`, in series [1], the EC50 was 5400 nM. In series [2], this compound returned a CC50 of more than 10000 nM. In addition, in series [3], the selectivity ratio is more than 1.9.

As for `Nc1nc(N)c2c(N3CCCC3)cccc2n1`, the EC50 in series [1] came out at 150 nM. Moreover, it took 1200 nM to reach half-maximal cytotoxicity in series [2] (CC50). Moreover, the selectivity ratio in series [3] was found to be 8.

`CCCCOc1cccc2nc(N)nc(N)c12`: in [1], the EC50 turned out to be 36 nM. The compound also returned a CC50 in series [2] of more than 10000 nM. In addition, the selectivity ratio in series [3] is more than 200.
